Source: PubChem
Only some compounds are listed: those with a hit (about 1.7% of all), similar ones and a draw of the others.
STEP block: inhibitors of human striatal-enriched phosphatase STEP | P54829 | recombinant STEP, OMFP fluorogenic substrate, fluorescence | inhibition, % at 20 µM | 0.25% of 360,000 active;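 active = inhibition at 20 µM, scaled per plate between control wells, above about 37%, limit read from the data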
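Material: STEP (striatal-enriched tyrosine phosphatase) enzyme, cell-free; Compound dosing: 20 µM single dose in 1% DMSO; Technique: fluorescence read at 480 nm ex / 540 nm em; Times: reaction 20 min, ambient temperature; Medium: 50 mM Bis-Tris pH 6.0 with 2.5 mM DTT and 0.005% Tween 20; Also added: OMFP at 25 µM.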
LMPTP inh: LMPTP (human) inhibition; P24666; recombinant LMPTP-A, OMFP fluorogenic substrate, fluorescence intensity; inhibition, % at 20 µM; 0.22% of 360,000 active;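 active = compounds that cut the enzyme signal by at least half of the control window in the single-dose screen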
Target sequence (P24666 whole entry, looked up): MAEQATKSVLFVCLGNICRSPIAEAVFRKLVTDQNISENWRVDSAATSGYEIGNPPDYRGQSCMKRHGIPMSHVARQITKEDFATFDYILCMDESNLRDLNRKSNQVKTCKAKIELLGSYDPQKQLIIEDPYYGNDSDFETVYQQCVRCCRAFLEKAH
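Test system – LMPTP-A phosphatase enzyme · Quantity – 0.625 nM LMPTP-A final · Reagent – OMFP substrate, 400 µM final · Dosing – one test concentration per compound, 20 µM, with 3% DMSO overall · Timing – 50 min enzyme reaction at room temperature, protected from light · Detection – fluorescence intensity · Controls – substrate-only low control, DMSO enzyme-plus-substrate high control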
DNMT1 block: DNMT1 (human) enzyme inhibition. inhibition (reported as % activation of signal), % at 10 µM. P26358. 0.83% of 360,000 active. DNMT1 molecular beacon, Hinp1I cleavage, fluorescence; in the data active = inhibition above about 50%
Scp-1 inhibitor: blocks human Scp-1 phosphatase activity | AID 493091 | Recombinant Scp1, phosphopeptide, malachite green phosphate absorbance | Q9GZU7 | inhibition, % at 20 µM | 0.88% of 340,000 active;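 active = inhibition above about 50% at 20 µM, limit read from the data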
Target sequence (Q9GZU7 76-261 limits assumed): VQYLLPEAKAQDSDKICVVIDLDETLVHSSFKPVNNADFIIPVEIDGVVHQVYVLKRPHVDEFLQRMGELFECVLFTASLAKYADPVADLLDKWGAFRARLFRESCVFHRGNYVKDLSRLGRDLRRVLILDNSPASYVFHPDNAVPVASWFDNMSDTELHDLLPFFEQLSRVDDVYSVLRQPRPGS
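Material – SCP-1 phosphatase catalytic domain, residues 76-261 · Buffer or medium – Acidic Tris acetate buffer with magnesium and detergent · Also added – Phospho 17-mer peptide substrate · Compound – single 20 µM dose, 1% DMSO · Times – 45 min room-temperature reaction, 5 min colour, 30 min stabiliser · Technique – Phosphate-binding colour reagent, absorbance read at 630 nm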
SUMO1 PPI mod: alters human SUMO1 binding to SIM partners. P63165. SUMO1 binding to a labelled peptide, TR-FRET, 1 h. inhibition, % at 20 µM. 0.33% of 360,000 active; in the data active = inhibition above about 37%
Target sequence (P63165 whole entry, looked up): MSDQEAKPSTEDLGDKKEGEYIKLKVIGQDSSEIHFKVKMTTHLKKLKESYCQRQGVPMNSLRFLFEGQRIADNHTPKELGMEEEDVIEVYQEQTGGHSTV
Scp-1 conf: Scp-1 (human) inhibition, single-dose confirmed; inhibition, % at 20 µM; 61% of 2,500 active; recombinant SCP-1 catalytic domain, phosphate release, malachite green absorbance; shares compounds with Scp-1 inhibitor
MG interference: colorimetric interference in Scp-1 counter-screen. Colorimetric interference counterscreen, malachite green absorbance 630 nm. shares compounds with Scp-1 inhibitor. apparent inhibition (interference), % at 20 µM. 2,500 tested, under 10 active;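 note: compounds added after enzyme reaction finished so only phosphate colour detection is probed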
Scp1 DSF: validation of human Scp-1 inhibitors by thermal shift binding; shares compounds with Scp-1 inhibitor; Recombinant SCP1, Sypro Orange thermal shift Tm; thermal shift relative to vanadate control, % at 40 µM; 25% of 1,500 active; AID 540329;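 active = substances whose mean melting-temperature shift, as a percentage of the reference inhibitor's shift, reaches about 5.3%, limit read from the data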
Numbers stand for hits; i = inactive; nt = no result shown.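 Rule for the calls, unless noted: active = inhibition of at least 30% at 20 µM; inactive = the rest.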

SMILES | STEP block | LMPTP inh | DNMT1 block | Scp-1 inhibitor | SUMO1 PPI mod | Scp-1 conf | MG interference | others
CC(C)Cc1[nH]c(=O)c(C#N)c2c1CCC2 | i | i | i | 87 | i | i | i
COC(=O)C1=C(c2cccc(C#N)c2)C[C@@H]2CC[C@H]1N2C(=O)NCCO | i | i | i | 71 | i | i | i
C[Se]C[C@@H](N)C(=O)O | i | i | i | 68 | i | 31 | i | Scp1 DSF=i
C[N+]1(CC2COC(c3ccco3)O2)CCCCC1 (stereo not drawn) | i | i | i | 109 | i | 84 | i | Scp1 DSF=i
COc1ccc(C(=O)O)cc1OC | i | i | i | i | i | nt | nt
CN1CCN(C(=O)COc2ccc(N(C)S(=O)(=O)c3ccc(F)cc3)cc2)CC1 | i | i | i | 68 | i | i | i
CN1CCC(OC(=O)Cc2ccccc2)CC1 | i | i | i | i | i | nt | nt
C[C@]12CCC3C(CC[C@H]4C[C@@H](O)CC[C@]34C)C1C[C@@H](Br)[C@@H]2O (stereo partly drawn) | nt | nt | nt | 59 | nt | i | i
CCOC(=O)[C@]12Cc3cc(OC)ccc3[C@H]1N(Cc1ccccc1)C(=O)c1ccccc12 | i | i | i | i | i | nt | nt
COC(=O)C1=C(c2ccc(F)cc2OCc2ccccc2)C[C@@H]2CC[C@H]1N2C(=O)NCc1cccc(C(F)(F)F)c1 | i | i | i | i | i | nt | nt
COc1ccc(/C=C/C=C2C(=O)NC(=S)NC2=O)cc1 | i | i | i | 50 | i | i | i
C1CC2OC2CC1C1CO1 (stereo not drawn) | i | i | i | i | i | nt | nt
CC[n+]1c(-c2ccccc2)c2cc(N)ccc2c2ccc(N)cc21 | i | 72 | i | i | i | nt | nt
CCC(c1nnnn1Cc1ccccc1)N1CCC(n2c(=O)[nH]c3ccccc32)CC1 (stereo not drawn) | i | i | i | nt | i | nt | nt
OC(CN1CCC(c2c[nH]c3ccccc23)CC1)C(F)(F)F (stereo not drawn) | i | i | i | i | i | nt | nt
COc1ccc(N2C(=O)C(=O)N(c3ccc(OC)cc3)P2(=O)N(CCCl)CCCl)cc1 | i | i | i | i | i | nt | nt
O=C(O)CCn1cc(C=C2C(=O)NC(=S)NC2=O)c(-c2cc3ccccc3oc2=O)n1 | i | i | 53 | 87 | i | 69 | i | Scp1 DSF=i
CCN(CC)P(c1n(C)cc[n+]1C)N(CC)CC | i | i | i | 99 | i | 83 | i | Scp1 DSF=i
CN(C)[C@@H]1C(=O)C(C(N)=O)=C(O)[C@@]2(O)C(=O)C3=C(O)c4c(O)ccc(Cl)c4[C@@](C)(O)[C@H]3C[C@@H]12 | i | i | i | i | i | nt | nt
COC(=O)C(O)(c1c(C)[nH]n(-c2ccccc2)c1=O)C(F)(F)F (stereo not drawn) | i | i | i | i | i | nt | nt
COc1cc(C(c2c(C)[nH]n(-c3ccccc3)c2=O)c2c(C)[nH]n(-c3ccccc3)c2=O)cc(OC)c1OC | i | i | i | i | 54 | nt | nt
C#C[C@@]1(O)CCC2C3CCC4=C/C(=N/OCC(=O)NC(C(=O)NC(CC(C)C)C(=O)O)C(C)C)CC[C@]4(C)C3CC[C@@]21C (stereo partly drawn) | i | i | i | i | i | nt | nt
CCOc1cc(C=C2C(=O)NC(=S)NC2=O)ccc1O | i | i | i | i | i | i | i
CC(C)[N+](C)(CCC(C(N)=O)(c1ccccc1)c1ccccc1)C(C)C | i | i | i | 99 | i | 91 | i | Scp1 DSF=i
COc1ccc(/C=C2/C(=O)N(Cc3ccco3)C(=O)N(C(C)C)C2=O)cc1 | i | i | 94 | i | 43 | nt | nt
SMILES | STEP block | LMPTP inh | DNMT1 block | Scp-1 inhibitor | SUMO1 PPI mod | Scp-1 conf | MG interference | others
Cc1nn(Cc2ccccc2)c(C)c1C(=O)OCC(=O)Nc1cc(S(C)(=O)=O)ccc1Cl | i | i | i | i | i | nt | nt
CCCN1CCC(NC2CCC(O)CC2)CC1 (stereo not drawn) | i | i | i | i | i | nt | nt
COc1ccc(C=C2C(=O)NC(=S)NC2=O)cc1OC | i | i | i | i | i | nt | nt
O=C(Cc1cc(=O)oc2cc(O)ccc12)NN=Cc1ccc(N(CCCl)CCCl)cc1 | i | i | i | i | 92 | nt | nt
CN(C)[C@@H]1C(=O)C(C(N)=O)=C(O)[C@@]2(O)C(=O)C3=C(O)c4c(O)cccc4[C@@](C)(O)C3C[C@@H]12 (stereo partly drawn) | i | i | 84 | i | 37 | nt | nt
CCOC(=O)C1(c2ccccc2)Oc2ccccc2C(c2ccc(OC)cc2)=C1C(=O)OC (stereo not drawn) | i | i | i | 97 | i | i | i
NC(Cc1ccccc1Cl)c1nn[nH]n1 (stereo not drawn) | i | i | i | nt | i | nt | nt
C[N+](C)(C)c1ccccc1 | i | i | i | 52 | i | i | i
O=[N+]([O-])c1cc(S(=O)(=O)c2ccc(O)c([N+](=O)[O-])c2)ccc1O | i | i | i | 56 | i | 61 | i | Scp1 DSF=17
C[N+]1(CC(COCc2ccccc2)OC(=O)Cc2ccccc2)CCOCC1 (stereo not drawn) | i | i | i | 112 | i | 89 | i | Scp1 DSF=i
O=C(O)CCn1cc(C=C2C(=O)NC(=S)NC2=O)c(-c2ccccc2)n1 | i | i | i | i | i | nt | nt
CN(C)C(=O)OCc1n(C)cc[n+]1C | i | i | i | i | i | nt | nt
COC(=O)C1=C(c2ccc(-c3ccccc3)c(F)c2)C[C@@H]2CC[C@H]1N2C(=O)NC1CCCCC1 | i | i | i | i | i | nt | nt
COc1ccc2c3c1OC1C(O)C=CC4C(C2)[N+](C)(C)CCC341 (stereo not drawn) | i | i | i | 89 | i | 78 | i | Scp1 DSF=i
O=[N+]([O-])c1cccc(O)c1 | i | i | i | i | i | nt | nt
CC1CC(OP(O)(=S)c2ccc(N(C)C)cc2NC(=O)c2cccs2)CC(C)(C)C1 (stereo not drawn) | i | i | i | i | i | nt | nt
COc1ccc(C(=O)N/N=C/C23CC[C@@H](O)CC2(O)CC[C@@H]2[C@@H]3CCC3(C)C(C4=CC(=O)OC4)CCC23O)cc1 (stereo partly drawn) | i | i | i | 56 | i | i | i
CN1CCCN(C(=O)COc2ccc(F)cc2Cl)CC1 | i | i | i | i | i | nt | nt
CN1CC[C@]23c4c5ccc(O)c4OC2[C@H](O)C=CC3[C@H]1C5 (stereo partly drawn) | i | i | i | i | i | nt | nt
CN(C)[C@@H]1C(=O)C(C(N)=O)=C(O)[C@@]2(O)C(=O)C3=C(O)c4c(O)cccc4[C@@](C)(O)[C@H]3[C@H](O)[C@@H]12 | i | 66 | 97 | 65 | 70 | nt | nt
